Assay outcomes (PubChem)
Compounds with a hit are over-represented: about 3.5% of the library has one in this group of screens.
PREPL inh: inhibits the human prolyl oligopeptidase-like enzyme. Q4J6C6. recombinant PREPL, fluorescence polarization activity-based probe. inhibition, % at 5.96 µM. actives 0.68% (n = 320,000); in the data active means inhibition above about 43%
Target sequence (Q4J6C6 whole entry, looked up): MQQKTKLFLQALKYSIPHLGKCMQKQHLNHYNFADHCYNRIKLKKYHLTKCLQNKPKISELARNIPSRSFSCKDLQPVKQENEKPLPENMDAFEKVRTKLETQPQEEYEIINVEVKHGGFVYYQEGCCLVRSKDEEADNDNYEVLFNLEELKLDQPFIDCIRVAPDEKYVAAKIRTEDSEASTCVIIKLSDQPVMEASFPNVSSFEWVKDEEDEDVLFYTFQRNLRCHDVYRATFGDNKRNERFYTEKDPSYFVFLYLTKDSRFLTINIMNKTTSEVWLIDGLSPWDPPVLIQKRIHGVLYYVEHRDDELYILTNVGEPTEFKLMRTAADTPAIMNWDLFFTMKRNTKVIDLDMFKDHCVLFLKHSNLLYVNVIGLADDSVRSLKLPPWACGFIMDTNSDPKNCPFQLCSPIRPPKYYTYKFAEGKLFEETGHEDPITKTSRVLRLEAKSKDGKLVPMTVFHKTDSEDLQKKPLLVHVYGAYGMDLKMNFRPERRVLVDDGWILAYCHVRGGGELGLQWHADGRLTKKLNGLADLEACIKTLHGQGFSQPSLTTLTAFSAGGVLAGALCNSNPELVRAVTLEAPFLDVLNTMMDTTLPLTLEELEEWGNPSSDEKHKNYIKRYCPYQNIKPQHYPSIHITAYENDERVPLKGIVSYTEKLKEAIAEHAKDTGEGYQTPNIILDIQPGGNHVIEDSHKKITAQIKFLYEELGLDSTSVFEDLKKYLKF
PAFAH1B2 inh: PAFAH1B2 (human) inhibition | AID 492953 | recombinant PAFAH1B2, FP-rhodamine activity probe, fluorescence polarization | P68402 | actives 1.2% (n = 340,000) | inhibition, % at 3.39 µM;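 active means inhibition above the mean of all tested compounds plus 3 SD, cut at about 24% in these data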
PAFAH1B3 inh: blocks human PAF acetylhydrolase 1B catalytic subunit 3; actives 0.28% (n = 340,000); inhibition, % at 3.39 µM; Q15102; recombinant PAFAH1B3, FP-rhodamine probe, fluorescence polarization;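 active means inhibition above the screen-wide average of all tested compounds plus 3 SD, cut at about 25% in these data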
pPAFAH FP inh: inhibitors of human plasma PAF acetylhydrolase (pPAFAH). Q13093. inhibition, % at 3.39 µM. actives 1.5% (n = 330,000). recombinant pPAFAH, FP-rhodamine probe fluorescence polarization;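 active means inhibition above the mean inhibition across the screen plus 3 SD, cut at about 25% in these data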;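 further: inhibitors block binding of the rhodamine activity-based probe so polarization drops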
PAFAH2 inh: inhibitors of human PAFAH2. actives 0.99% (n = 340,000). recombinant PAFAH2, FP-rhodamine activity probe, fluorescence polarization. AID 492956. inhibition, % at 3.39 µM. Q99487;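 active means inhibition above the mean over all tested compounds plus 3 SD, cut at about 30% in these data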;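 further: inhibitors block probe labeling of enzyme so polarization drops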
Apaf-1 inh: human Apaf-1 inhibition | inhibition, % at 20 µM | actives 0.71% (n = 330,000) | reconstituted apoptosome caspase-3 activity, DEVD-Rh110 fluorescence; active means inhibition of at least 40% at 20 µM
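System: Apoptosome proteins | Medium: Hepes pH 7.5 with detergent and BSA | Also added: Cytochrome c trigger plus (Z-DEVD)2-Rh110 caspase-3 substrate | Incubation: 30 min compound preincubation, 50 min activation, room temperature | Detection: Rhodamine 110 fluorescence at Ex 480/Em 540 nm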
PAFAH2 confirm: PAFAH2 (human) inhibition, confirmed | actives 65% (n = 2,300) | recombinant PAFAH2, FP-rhodamine activity probe, fluorescence polarization | shares compounds with PAFAH2 inh | inhibition, % at 3.39 µM;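 active means mean inhibition over three repeats above a set limit taken from the earlier primary screen, cut at about 30% in these data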;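 further: inhibitor blocks binding of rhodamine activity probe so polarization falls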
Hits are given with their value; i = inactive; nt = no result shown.

SMILES	PREPL inh	PAFAH1B2 inh	PAFAH1B3 inh	pPAFAH FP inh	PAFAH2 inh	Apaf-1 inh	PAFAH2 confirm
O=C(Nc1ccccc1)c1sccc1Oc1ccc([N+](=O)[O-])cc1F	i	i	i	i	i	i	nt
CCOc1ccccc1NC(=O)C(c1ccccc1)N1CCN(CC(=O)N2CCCC2)CC1 (centres undefined)	i	i	i	i	i	i	nt
COc1cc2nc(SCc3ccc(F)cc3)n(Cc3cccs3)c(=N)c2cc1OC	i	i	i	i	i	i	nt
Cc1noc(C)c1COc1ccc(C(=O)OCC(=O)NC23CC4CC(CC(C4)C2)C3)cc1	i	i	i	i	81	i	80
CN1OC[C@@H]2CN(C(=O)CCc3ccccc3)[C@H](c3cccc(N4CCOCC4)c3)C[C@@H]21	nt	i	i	nt	i	nt	nt
CCC(CC)NC(=O)C1CCN(c2ccc(S(=O)(=O)N3CCOCC3)cc2[N+](=O)[O-])CC1	i	i	i	i	i	i	nt
O=C(O)[C@H](Cc1ccccc1)NC(=O)C(c1ccccc1)(c1ccccc1)c1ccccc1	i	i	i	i	i	i	nt
Cc1cccc(C(=O)OC2CCOC2=O)c1O (centres undefined)	i	i	i	i	i	i	nt
Cc1sc2nc(-c3ccccc3)oc(=O)c2c1C	i	i	i	i	81	i	65
Cc1cc([N+](=O)[O-])nn1CC(=O)N1CCCc2ccccc21	i	i	i	i	i	i	nt
CCOc1cc(C(=O)OCC(=O)Nc2c(C)cccc2C)ccc1OCC(=O)N1CCOCC1	i	i	i	i	50	i	68
CCC1C/C(=C\c2cc(OC)c(OC)cc2OC)C(=O)/C(=C/c2cc(OC)c(OC)cc2OC)C1 (centres undefined)	i	i	i	i	i	nt	nt
COc1cc(/C=C/C(=O)OCC(=O)Nc2ccc3c(c2)OCO3)ccc1O	i	i	i	i	82	i	74
O=C1NC(=S)SC1=Cc1ccccc1Cl	nt	i	i	nt	i	nt	nt
O=C1CC(c2ccccc2)CN1C(=O)c1cncc(Br)c1 (centres undefined)	i	i	i	i	64	i	61
COc1ccc(C(=O)NCC(=O)OCC(=O)Nc2ccc(C)c(S(=O)(=O)N(C)C)c2)cc1OC	i	i	i	i	41	i	i
O=c1oc(-c2ccc(F)cc2)nc2ccsc12	i	i	i	i	48	i	34
Cc1ccc(NS(=O)(=O)c2cc(C(=O)O)ccc2Cl)c(C)c1	i	i	i	i	54	i	i
CCOC(=O)C1CCN(c2c(NCc3ccc(C(=O)N(C)Cc4ccccc4)cc3)c(=O)c2=O)CC1	i	i	i	i	i	i	nt
COc1cc(OC)cc(-c2nc3ccccc3c(=O)o2)c1	i	i	i	i	55	i	68
COCc1nnc(NC(=O)CCCOc2ccccc2OC)s1	i	i	i	i	i	i	nt
O=C(Nc1nc2ccccc2[nH]1)C1CC1	i	i	i	i	i	i	nt
N#Cc1ccc(Cl)cc1NC(=O)COC(=O)c1cccc(S(=O)(=O)N2CCOCC2)c1	i	i	i	i	46	i	38
CCOC(=O)c1sc(N2C(=O)C(O)=C(C(=O)c3ccco3)C2c2cccc(Cl)c2)nc1C (centres undefined)	i	i	i	i	i	i	nt
O=C(O)COc1ccccc1-c1ccccc1	i	i	i	i	i	i	nt
SMILES	PREPL inh	PAFAH1B2 inh	PAFAH1B3 inh	pPAFAH FP inh	PAFAH2 inh	Apaf-1 inh	PAFAH2 confirm
Cc1ccc(C(=O)OCC(=O)NC(=O)c2cccn2C)cc1	i	i	i	i	47	i	38
COc1ccc(C(=O)O/N=C(\N)c2ccccc2)cc1OC	i	i	i	i	i	i	nt
CCOC(=O)C(=O)N1CCN(CC)CC1	i	i	i	i	i	i	nt
COc1nc(-c2cnccn2)sc1C	i	i	i	i	i	i	nt
CCC(=O)c1ccc(OC(=O)N2CCOCC2)cc1	i	i	i	i	35	i	i
O=C(C1CCCCCC1)N1CC[C@@H](N2CCC(O)CC2)[C@H](O)C1	i	i	i	i	i	i	nt
CN(CCCC(=O)Nc1ccc(Br)cc1F)S(=O)(=O)c1ccccc1	i	i	i	i	i	i	nt
CN(C)S(=O)(=O)c1cccc(C(=O)OCC(=O)NCc2ccccc2)c1	i	i	i	i	30	i	i
COc1ccc(C(=O)OCC(=O)NCC2CCCCC2)c(OC)c1	nt	i	i	nt	66	i	57
COc1ccc(C(=O)OCC(=O)c2ccc[nH]2)cc1	i	i	i	i	40	i	31
COc1cc(C2C(C#N)=C(N)N(N(C)C)C3=C2C(=O)CC(C)(C)C3)ccc1O (centres undefined)	i	i	i	i	i	i	nt
O=C(COC(=O)c1cccs1)Nc1cccc(S(=O)(=O)N2CCCCC2)c1	i	i	i	i	69	i	64
[O-][n+]1onc2c1CCc1c-2nc(-c2ccccc2)n1OCc1ccccc1	i	i	i	i	i	i	nt
Cc1ccc(/C=C2/SC(=S)N(CCCC(=O)Nc3cc([N+](=O)[O-])ccc3O)C2=O)cc1	i	i	i	i	32	i	i
C/C=C/C(=O)OCC(=O)Nc1ccc(C)c(S(=O)(=O)N(C)C)c1	i	i	i	i	57	i	48
COc1cccc(NC(=O)N2CCC(NC(=O)C(Cc3ccccc3F)NC(C)=O)CC2)c1 (centres undefined)	i	i	i	i	i	i	nt
Cc1ccc(C(=O)OCC(=O)NC(C)c2ccccc2)s1 (centres undefined)	i	i	i	i	78	i	69
O=C(COC(=O)c1ccc(O)cc1)NC1CCCC1	i	i	i	i	77	i	73
COc1ccccc1-c1c(C)c(C)nc(N)c1C#N	i	i	i	i	i	i	nt
Cc1cccc(-c2cc3nc(-c4ccccc4)cc(=O)n3[nH]2)c1	i	i	i	i	41	i	i
CC(C)(C)C(=O)OC/C(N)=N/OC(=O)c1ccccc1	i	i	i	i	44	i	71
Cc1cccc(N=C2C(=O)Nc3c(Cl)cccc32)c1	i	i	i	i	i	i	nt
CCN(CC)C(=O)CSc1nc2c(sc(=S)n2-c2ccccc2OC)c(=O)n1-c1ccccc1	i	i	i	i	38	i	i
CC(C)(C)c1ccc(C(=O)OCC(=O)NC2CC2)cc1	nt	i	i	nt	73	i	66
COc1ccc(OC)c(S(=O)(=O)CC(O)COc2ccccc2Cl)c1 (centres undefined)	i	i	i	i	i	i	nt
